The record followed here is ChEMBL document CHEMBL4052588, “Design of a Biased Potent Small Molecule Inhibitor of the Bromodomain and PHD Finger-Containing (BRPF) Proteins Suitable for Cellular and in Vivo Studies” (J Med Chem, 2017).

Assay [1] addresses Bromodomain-containing protein 4 (Homo sapiens, UniProt O60885). In words: Inhibition of human His tagged BRD4-BD1 incubated for 30 mins followed by addition of biotinylated peptide and further incubation for 30 mins measured by AlphaScreen assay.
Another assay has as its target T1, Peregrin (Homo sapiens, UniProt P55201).
T1 sequence (P55201 whole entry): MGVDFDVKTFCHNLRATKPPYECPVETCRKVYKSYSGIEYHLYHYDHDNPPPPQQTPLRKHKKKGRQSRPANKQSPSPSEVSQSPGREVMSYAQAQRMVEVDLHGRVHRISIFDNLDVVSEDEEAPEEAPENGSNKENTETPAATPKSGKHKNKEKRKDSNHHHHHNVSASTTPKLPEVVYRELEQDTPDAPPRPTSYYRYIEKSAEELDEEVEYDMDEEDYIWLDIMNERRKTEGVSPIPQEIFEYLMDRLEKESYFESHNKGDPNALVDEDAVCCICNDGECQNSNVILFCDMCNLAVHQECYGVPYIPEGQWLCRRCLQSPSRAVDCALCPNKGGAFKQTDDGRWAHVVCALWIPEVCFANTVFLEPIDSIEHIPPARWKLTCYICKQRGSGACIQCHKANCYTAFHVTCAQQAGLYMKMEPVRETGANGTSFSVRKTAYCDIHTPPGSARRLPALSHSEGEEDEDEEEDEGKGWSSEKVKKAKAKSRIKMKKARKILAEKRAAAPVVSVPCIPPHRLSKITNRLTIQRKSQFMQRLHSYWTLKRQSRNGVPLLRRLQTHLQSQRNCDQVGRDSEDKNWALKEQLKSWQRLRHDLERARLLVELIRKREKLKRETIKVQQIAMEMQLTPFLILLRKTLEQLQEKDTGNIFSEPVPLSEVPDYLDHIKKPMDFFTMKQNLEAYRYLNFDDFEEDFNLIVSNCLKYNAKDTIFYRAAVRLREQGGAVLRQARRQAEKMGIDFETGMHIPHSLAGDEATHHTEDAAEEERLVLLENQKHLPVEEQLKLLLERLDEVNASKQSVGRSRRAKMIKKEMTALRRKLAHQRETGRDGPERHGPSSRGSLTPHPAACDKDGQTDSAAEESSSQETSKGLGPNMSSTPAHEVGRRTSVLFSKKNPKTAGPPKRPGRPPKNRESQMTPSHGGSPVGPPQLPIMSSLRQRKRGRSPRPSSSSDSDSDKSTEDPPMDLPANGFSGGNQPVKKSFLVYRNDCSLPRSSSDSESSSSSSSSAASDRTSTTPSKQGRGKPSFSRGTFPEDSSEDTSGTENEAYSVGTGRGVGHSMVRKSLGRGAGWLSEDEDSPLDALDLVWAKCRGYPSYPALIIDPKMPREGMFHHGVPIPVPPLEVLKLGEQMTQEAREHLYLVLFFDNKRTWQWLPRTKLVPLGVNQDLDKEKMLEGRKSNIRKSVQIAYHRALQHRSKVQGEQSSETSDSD
In words: Inhibition of human His tagged BRPF1 incubated for 30 mins followed by addition of biotinylated peptide and further incubation for 30 mins measured by AlphaScreen assay. A digest of the protocol: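 Independent AlphaScreen biochemical confirmation of BRPF bromodomain inhibition, with BRD9 and BRD4(BD1) as counter-screens. Test compound was serially diluted from a 100 mM DMSO stock.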

For assay [2], the target named is T2, Bromodomain-containing protein 9 (Homo sapiens, UniProt Q9H8M2).
T2 sequence (Q9H8M2 whole entry): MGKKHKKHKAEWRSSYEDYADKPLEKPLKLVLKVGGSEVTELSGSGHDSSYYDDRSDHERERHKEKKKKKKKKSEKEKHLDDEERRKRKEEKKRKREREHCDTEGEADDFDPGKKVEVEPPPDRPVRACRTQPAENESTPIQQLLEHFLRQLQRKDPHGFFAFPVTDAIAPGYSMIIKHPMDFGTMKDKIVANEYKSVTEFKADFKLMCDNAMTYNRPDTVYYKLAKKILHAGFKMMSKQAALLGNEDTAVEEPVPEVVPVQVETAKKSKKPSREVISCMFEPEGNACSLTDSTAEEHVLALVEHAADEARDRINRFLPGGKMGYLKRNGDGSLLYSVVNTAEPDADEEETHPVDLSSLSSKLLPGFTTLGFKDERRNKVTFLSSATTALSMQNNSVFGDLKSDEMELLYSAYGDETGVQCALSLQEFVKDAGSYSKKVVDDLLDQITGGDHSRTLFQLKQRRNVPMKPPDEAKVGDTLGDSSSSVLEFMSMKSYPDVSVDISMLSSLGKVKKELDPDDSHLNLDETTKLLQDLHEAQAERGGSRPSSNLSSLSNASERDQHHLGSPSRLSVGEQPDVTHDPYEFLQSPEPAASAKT
The assay can be described thus: Inhibition of human His tagged BRD9 incubated for 30 mins followed by addition of biotinylated peptide and further incubation for 30 mins measured by AlphaScreen assay. (Alpha assays give light when donor and acceptor beads are brought close together.)

In assay [3] the target is T3, Bromodomain-containing protein 1 (Homo sapiens) (UniProt O95696).
T3 sequence (whole entry): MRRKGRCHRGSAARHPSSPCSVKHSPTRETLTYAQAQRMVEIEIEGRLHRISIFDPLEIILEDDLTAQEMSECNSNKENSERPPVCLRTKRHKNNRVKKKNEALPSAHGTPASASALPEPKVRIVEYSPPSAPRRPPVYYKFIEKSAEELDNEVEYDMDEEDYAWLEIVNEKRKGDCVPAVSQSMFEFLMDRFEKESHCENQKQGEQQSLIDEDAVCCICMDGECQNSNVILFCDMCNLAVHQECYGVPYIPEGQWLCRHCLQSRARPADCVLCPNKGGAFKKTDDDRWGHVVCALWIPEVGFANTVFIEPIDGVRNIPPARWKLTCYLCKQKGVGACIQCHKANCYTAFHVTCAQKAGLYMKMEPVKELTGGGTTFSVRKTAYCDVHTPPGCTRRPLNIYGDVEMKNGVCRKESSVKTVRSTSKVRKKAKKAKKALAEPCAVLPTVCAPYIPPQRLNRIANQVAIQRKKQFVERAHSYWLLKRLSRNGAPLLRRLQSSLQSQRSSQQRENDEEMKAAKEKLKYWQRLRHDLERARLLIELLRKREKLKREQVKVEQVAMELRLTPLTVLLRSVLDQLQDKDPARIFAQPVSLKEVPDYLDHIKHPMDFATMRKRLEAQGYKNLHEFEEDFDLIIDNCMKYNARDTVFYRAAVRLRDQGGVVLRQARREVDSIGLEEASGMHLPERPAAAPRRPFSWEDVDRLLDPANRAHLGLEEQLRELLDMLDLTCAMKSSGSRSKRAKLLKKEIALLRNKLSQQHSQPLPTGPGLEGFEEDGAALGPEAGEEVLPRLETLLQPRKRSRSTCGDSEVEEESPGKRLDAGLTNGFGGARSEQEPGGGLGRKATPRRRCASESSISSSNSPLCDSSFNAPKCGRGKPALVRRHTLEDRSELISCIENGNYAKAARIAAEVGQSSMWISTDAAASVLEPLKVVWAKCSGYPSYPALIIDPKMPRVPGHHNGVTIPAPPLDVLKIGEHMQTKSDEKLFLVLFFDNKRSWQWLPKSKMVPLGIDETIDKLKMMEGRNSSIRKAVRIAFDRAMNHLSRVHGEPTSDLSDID

A word on the IC50: it is the concentration at which inhibition is half-maximal. By ΔTm is commonly meant the change in melting temperature against a reference sample. Take `Cc1cc2cc(NS(=O)(=O)c3ccc(C#N)cc3)ccc2n(C)c1=O`: the IC50 in assay [1] was > 20 µM; at Peregrin, 0.14 µM; in assay [2], 1.1 µM. For the same compound, the ΔTm in assay [3] is 5.1 °C.
`Cc1cc(C#N)ccc1S(=O)(=O)Nc1ccc2c(ccc(=O)n2C)c1`: the ΔTm in assay [3] turned out to be 3.4 °C.
On to `CCc1cc2cc(NS(=O)(=O)c3ccc(C#N)cc3)ccc2n(CC)c1=O`, for which the IC50 (in assay [1]; against Peregrin; in assay [2]) was > 20 µM throughout.
